From ChEMBL document CHEMBL1151762, “5-(1-Acetoxyvinyl)-cycloSaligenyl-2',3'-dideoxy-2',3'- didehydrothymidine monophosphates, a second type of new, enzymatically activated cycloSaligenyl pronucleotides” (J Med Chem, 2008)

Key:
[1] = Chemical stability assessed as half life of hydrolysis in 25 mM phosphate buffer at pH 7.3; format: physicochemical
Procedure, shortened: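 Triesters incubated at pH 7.3 in aqueous 25 mM phosphate buffer and followed by HPLC. Half-life is taken from disappearance of the triester.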

[2] = Chemical stability assessed as half life of hydrolysis in CEM cell extracts at pH 6.9; format: physicochemical, CCRF-CEM; details: human
Procedure, shortened: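 T-lymphocyte CEM cell extracts at pH 6.9, analysed by HPLC. Half-life is taken from disappearance of the triester.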

[3] = Chemical stability assessed as half life of hydrolysis in RPMI-1640 culture medium at pH 7.6 in presence 10% heat-inactivated fetal calf serum; format: physicochemical
Procedure, shortened: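 RPMI-1640 with 10% heat-inactivated fetal calf serum, pH 7.6 (the antiviral test medium), used in place of cell extract and run by the same HPLC procedure. Half-life is taken from disappearance of the triester.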

[4] = tested on: Human immunodeficiency virus 1; assay: Antiviral activity against HIV1 replication in human wild type CEM/0 cells assessed as virus-induced cytopathic effect; format: functional, organism-based; details: Human immunodeficiency virus 1, CCRF-CEM
Procedure, shortened: (§1)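 CEM T-lymphocyte cultures (wild-type CEM/0 or thymidine kinase-deficient CEM/TK-) infected with HIV-1 or HIV-2; read-out is virus-induced cytopathic effect (giant cell formation). EC50 = 50% effective concentration, given as the mean of two to three independent experiments.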

[5] = tested on: Human immunodeficiency virus 2; assay: Antiviral activity against HIV2 replication in human wild type CEM/0 cells assessed as virus-induced cytopathic effect; format: functional, organism-based; details: Human immunodeficiency virus 2, CCRF-CEM; procedure, shortened: as §1
[6] = tested on: Human immunodeficiency virus 2; assay: Antiviral activity against HIV2 replication in human thymidine kinase deficient CEM cells assessed as virus-induced cytopathic effect; format: functional, organism-based; details: Human immunodeficiency virus 2, CCRF-CEM; procedure, shortened: as §1
[7] = Cytotoxicity against human wild type CEM/0 cells; format: cell-based; details: CCRF-CEM
Procedure, shortened: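 Wild-type CEM cells; cytostatic activity reported as the 50% cytostatic concentration.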

Row | SMILES | half-life [1] [h] | half-life [2] [min] | half-life [3] [h] | EC50 [4] [µM] | EC50 [5] [µM] | EC50 [6] [µM] | CC50 [7] [µM]
1 | C=C(OC(C)=O)c1ccc2c(c1)COP(=O)(OC[C@@H]1C=C[C@H](n3cc(C)c(=O)[nH]c3=O)O1)O2 (some centres not stated) | 1.4 | 7.8 | 1 | 0.65 | 0.8 | > 50 | 111
2 | CC(=O)OC(OC(C)=O)c1cc2c(c(C(C)(C)C)c1)O[P@@](=O)(OC[C@@H]1C=C[C@H](n3cc(C)c(=O)[nH]c3=O)O1)OC2 |  |  |  |  |  | 3.9 | 51
3 | C=C(OC(C)=O)c1cc(C)c2c(c1)COP(=O)(OC[C@@H]1C=C[C@H](n3cc(C)c(=O)[nH]c3=O)O1)O2 (some centres not stated) | 6.1 | 4.2 | 1.8 | 0.18 | 0.4 | 0.73 | 18
4 | Cc1cn([C@H]2C=C[C@@H](CO[P@]3(=O)OCc4cc(C=O)cc(C(C)(C)C)c4O3)O2)c(=O)[nH]c1=O |  |  |  |  |  | 2.6 | 27
5 | Cc1cn([C@H]2C=C[C@@H](CO)O2)c(=O)[nH]c1=O [STAVUDINE] |  |  |  | 0.85 | 1.1 | 69 | 220
6 | C=C(OC(C)=O)c1cc2c(c(C(C)(C)C)c1)OP(=O)(OC[C@@H]1C=C[C@H](n3cc(C)c(=O)[nH]c3=O)O1)OC2 (some centres not stated) | 12.3 | 2.4 | 5.2 | 0.47 | 0.88 | 1.7 | 49
7 | Cc1cn([C@H]2C=C[C@@H](COP3(=O)OCc4cc(C(OC(=O)C(C)C)OC(=O)C(C)C)cc(C(C)(C)C)c4O3)O2)c(=O)[nH]c1=O (some centres not stated) |  |  |  |  |  | 2.4 | 20
8 | Cc1cn([C@H]2C=C[C@@H](COP3(=O)OCc4cc(C=O)cc(C(C)(C)C)c4O3)O2)c(=O)[nH]c1=O (some centres not stated) |  |  |  |  |  | 15 | 33
9 | Cc1cn([C@H]2C=C[C@@H](CO[P@@]3(=O)OCc4cc(C=O)cc(C(C)(C)C)c4O3)O2)c(=O)[nH]c1=O |  |  |  |  |  | 10 | 41
10 | Cc1cn([C@H]2C=C[C@@H](CO[P@@]3(=O)OCc4cc(C(OC(=O)C(C)C)OC(=O)C(C)C)cc(C(C)(C)C)c4O3)O2)c(=O)[nH]c1=O |  |  |  |  |  | 3.6 | 40
11 | CC(=O)c1cc(C)c2c(c1)COP(=O)(OC[C@@H]1C=C[C@H](n3cc(C)c(=O)[nH]c3=O)O1)O2 (some centres not stated) | 0.75 |  | 1 | 0.54 | 2.2 | 36 | 96
12 | CC(=O)OC(OC(C)=O)c1cc2c(c(C(C)(C)C)c1)O[P@](=O)(OC[C@@H]1C=C[C@H](n3cc(C)c(=O)[nH]c3=O)O1)OC2 |  |  |  |  |  | 0.29 | 17
13 | Cc1cn([C@H]2C=C[C@@H](CO[P@]3(=O)OCc4cc(C(OC(=O)C(C)C)OC(=O)C(C)C)cc(C(C)(C)C)c4O3)O2)c(=O)[nH]c1=O |  |  |  |  |  | 1.4 | 14
14 | C=C(OC(C)=O)c1cc2c(c(C(C)(C)C)c1)O[P@](=O)(OC[C@@H]1C=C[C@H](n3cc(C)c(=O)[nH]c3=O)O1)OC2 | 13.5 | 2.4 | 7.6 | 0.21 | 0.8 | 0.27 | 20
15 | CC(=O)c1cc2c(c(C(C)(C)C)c1)OP(=O)(OC[C@@H]1C=C[C@H](n3cc(C)c(=O)[nH]c3=O)O1)OC2 (some centres not stated) | 2.3 |  | 2.5 | 0.45 | 0.87 | 1.7 | 49
16 | CC(=O)c1cc2c(c(C(C)(C)C)c1)O[P@@](=O)(OC[C@@H]1C=C[C@H](n3cc(C)c(=O)[nH]c3=O)O1)OC2 | 2.3 |  | 2 | 0.75 | 1.2 | 2.8 | 64
17 | CC(=O)c1ccc2c(c1)COP(=O)(OC[C@@H]1C=C[C@H](n3cc(C)c(=O)[nH]c3=O)O1)O2 (some centres not stated) | 0.3 |  | 0.6 | 1.3 | 3 | > 50 | 148
18 | CC(=O)c1cc2c(c(C(C)(C)C)c1)O[P@](=O)(OC[C@@H]1C=C[C@H](n3cc(C)c(=O)[nH]c3=O)O1)OC2 | 2.3 |  | 3.2 | 0.18 | 0.51 | 0.55 | 56
19 | CC(=O)OC(OC(C)=O)c1cc2c(c(C(C)(C)C)c1)OP(=O)(OC[C@@H]1C=C[C@H](n3cc(C)c(=O)[nH]c3=O)O1)OC2 (some centres not stated) |  |  |  |  |  | 0.78 | 19
20 | C=C(OC(C)=O)c1cc2c(c(C(C)(C)C)c1)O[P@@](=O)(OC[C@@H]1C=C[C@H](n3cc(C)c(=O)[nH]c3=O)O1)OC2 | 11.3 | 2.4 | 3.7 | 0.47 | 1.1 | 1.7 | 67
